According to ChEMBL document CHEMBL3091448, “Identification of potent and selective cathepsin S inhibitors containing different central cyclic scaffolds” (J Med Chem, 2013):
Active and inactive are the calls of the source. The calls are words filed in the database; no cut-off is given here.

Tests used:
[1] = biological target: Procathepsin L (Homo sapiens, UniProt P07711); assay: Inhibition of human cathepsin-L using Z-Val-Val-Arg-AMC as substrate up to 20 mins by fluorescence assay
Procedure, shortened: (§1)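 Fluorogenic quenched-peptide cleavage assay. Enzymes at 1 nM in 100 mM potassium phosphate pH 6.5, 5 mM EDTA-Na, 0.001% Triton X-100 and 5 mM DTT. Enzyme was added to the compound dilutions, then 20 μM substrate started the reaction: Z-Val-Val-Arg-AMC, or Z-Leu-Arg-AMC for CatK. Fluorescence (ex 360/em 465 nm) was read over 20 min. IC50 is the mean of ≥2 independent experiments.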

[2] = tested on: A20; assay: Inhibition of ovalbumin-induced antigen presentation in mouse A20 cells treated 1 hr before ovalbumin addition incubated for 16 hrs followed by co-cultured with DO10.10 T-cell hybridoma cells for 24 hrs assessed as IL-2 production by luminex single-bead analysis; format: functional, cell-based
Procedure, shortened: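 A20 cells were seeded at 3 × 10⁵/mL and preincubated with compound for 1 h. Ovalbumin was then added (5 mg/mL final) for 16 h. Cells were washed three times with PBS, then DO10.10 T-cell hybridoma cells (2 × 10⁵/mL) were added. After 24 h, IL-2 was quantified by Luminex single-bead assay using two anti-IL-2 antibodies. IC50 is the mean of ≥2 independent experiments.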

[3] = biological target: Cathepsin S (Mus musculus, UniProt O70370); assay: Inhibition of mouse cathepsin-S using Z-Val-Val-Arg-AMC as substrate up to 20 mins by fluorescence assay; procedure, shortened: as §1
[4] = Drug degradation in NMRI mouse plasma at 1000 ng/mL after 4 hrs; format: ADME, cell-free; conditions: read-out: Drug degradation
Procedure, shortened: (§2)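 Heparinized pooled NMRI mouse plasma was spiked with compound at 1000 ng/mL and incubated at 37 °C in an orbital shaker. Aliquots (n = 3 per time point) were taken at 2 min, 1 h and 4 h and analysed by LC−MS/MS.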

[5] = biological target: T1, Cathepsin K (Homo sapiens, UniProt P43235); assay: Inhibition of human cathepsin-K using Z-Leu-Arg-AMC as substrate up to 20 mins by fluorescence assay; procedure, shortened: as §1
T1 sequence (P43235 whole entry): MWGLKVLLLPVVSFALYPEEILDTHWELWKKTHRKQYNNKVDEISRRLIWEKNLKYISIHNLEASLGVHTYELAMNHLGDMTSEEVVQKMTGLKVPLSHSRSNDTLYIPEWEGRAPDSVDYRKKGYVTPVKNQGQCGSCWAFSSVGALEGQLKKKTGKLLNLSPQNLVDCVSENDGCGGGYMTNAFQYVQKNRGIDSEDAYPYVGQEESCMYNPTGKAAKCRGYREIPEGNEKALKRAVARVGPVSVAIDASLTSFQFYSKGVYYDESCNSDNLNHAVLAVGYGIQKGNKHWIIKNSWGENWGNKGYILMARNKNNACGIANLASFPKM

[6] = biological target: Cathepsin B (Homo sapiens, UniProt P07858); assay: Inhibition of human cathepsin-B using Z-Val-Val-Arg-AMC as substrate up to 20 mins by fluorescence assay; procedure, shortened: as §1
[7] = biological target: Cathepsin S (Homo sapiens, UniProt P25774); assay: Inhibition of human cathepsin-S using Z-Val-Val-Arg-AMC as substrate up to 20 mins by fluorescence assay; procedure, shortened: as §1
[8] = Metabolic stability in NMRI mouse plasma assessed as compound remaining at 1000 ng/mL after 4 hrs; format: ADME, cell-free; conditions: read-out: Stability; procedure, shortened: as §2
[9] = Half life in C57Bl/6 mouse at 2 mg/kg, iv; format: ADME, organism-based; set-up: dose 2 mg/kg, route intravenous; conditions: in vivo
Procedure, shortened: (§3)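 Male C57Bl/6 mice, 8 weeks old, 24−29 g. Dosing was by oral gavage at 9 mg/kg as an aqueous microsuspension in gelatin/NaCl (7.5%/0.62%), or by iv bolus at 2 mg/kg in aqueous NaCl/30% 1-methyl-2-pyrrolidone. Terminal blood (n = 2 per time point) was collected into EDTA tubes and spun at 4 °C to obtain plasma. Plasma levels were measured by LC−MS/MS after acetonitrile precipitation. Values are the mean of two experiments.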

[10] = tested on: Mus musculus; assay: Dose normalized AUC in C57Bl/6 mouse at 2 mg/kg, iv; format: ADME, organism-based; set-up: dose 2 mg/kg, route intravenous; conditions: in vivo; procedure, shortened: as §3
[11] = Oral bioavailability in C57Bl/6 mouse at 9 mg/kg; format: ADME, organism-based; conditions: in vivo; procedure, shortened: as §3
[12] = tested on: Mus musculus; assay: Dose normalized AUC in C57Bl/6 mouse at 9 mg/kg, po; format: ADME, organism-based; set-up: dose 9 mg/kg, route oral; conditions: in vivo; procedure, shortened: as §3
[13] = Clearance in C57Bl/6 mouse at 2 mg/kg, iv and 9 mg/kg, po; format: ADME, organism-based; conditions: in vivo; procedure, shortened: as §3
[14] = tested on: Mus musculus; assay: Reduction of ovalbumin-induced IL-2 production in DO10.11 transgenic BALB/c mouse at 50 mg/kg, po administered 30 mins before ovalbumin challenge measured after 4 hrs by luminex single-bead analysis; format: functional, organism-based; set-up: dose 50 mg/kg
Procedure, shortened: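 DO10.11 BALB/c mice carrying a transgenic ovalbumin-peptide TCR were dosed orally with compound, then challenged iv with 1.0 mg low-endotoxin ovalbumin. Plasma IL-2 was measured at 4 h by Luminex bead assay using two anti-IL-2 antibodies. Groups had n = 8, and reduction was expressed versus the ovalbumin challenge group (ANOVA with Dunnett test).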

[15] = tested on: Plasma; assay: Metabolic stability in human plasma assessed as compound remaining at 1000 ng/mL after 5 hrs; format: ADME, cell-free
[16] = Plasma concentration in DO10.11 transgenic BALB/c mouse at 50 mg/kg, po administered 30 mins before ovalbumin challenge measured after 4 hrs; format: ADME, organism-based; set-up: dose 50 mg/kg, route oral
[17] = Volume of distribution at steady state in C57Bl/6 mouse at 2 mg/kg, iv and 9 mg/kg, po; format: ADME, organism-based; conditions: in vivo, read-out: Vdss; procedure, shortened: as §3
[18] = Half life in C57Bl/6 mouse at 9 mg/kg, po; format: ADME, organism-based; set-up: dose 9 mg/kg, route oral; conditions: in vivo; procedure, shortened: as §3

Sequence of Cathepsin S (Mus musculus, UniProt O70370) (O70370 whole entry): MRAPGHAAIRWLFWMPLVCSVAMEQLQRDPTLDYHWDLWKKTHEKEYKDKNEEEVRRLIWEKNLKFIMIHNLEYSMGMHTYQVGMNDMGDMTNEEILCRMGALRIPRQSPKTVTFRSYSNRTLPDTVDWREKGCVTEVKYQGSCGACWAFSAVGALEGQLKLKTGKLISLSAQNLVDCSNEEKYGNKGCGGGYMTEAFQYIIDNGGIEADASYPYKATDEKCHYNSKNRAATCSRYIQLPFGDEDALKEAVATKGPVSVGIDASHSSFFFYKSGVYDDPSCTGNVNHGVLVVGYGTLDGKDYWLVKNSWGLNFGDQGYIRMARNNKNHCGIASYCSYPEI
Sequence of Cathepsin S (Homo sapiens, UniProt P25774) (P25774 whole entry): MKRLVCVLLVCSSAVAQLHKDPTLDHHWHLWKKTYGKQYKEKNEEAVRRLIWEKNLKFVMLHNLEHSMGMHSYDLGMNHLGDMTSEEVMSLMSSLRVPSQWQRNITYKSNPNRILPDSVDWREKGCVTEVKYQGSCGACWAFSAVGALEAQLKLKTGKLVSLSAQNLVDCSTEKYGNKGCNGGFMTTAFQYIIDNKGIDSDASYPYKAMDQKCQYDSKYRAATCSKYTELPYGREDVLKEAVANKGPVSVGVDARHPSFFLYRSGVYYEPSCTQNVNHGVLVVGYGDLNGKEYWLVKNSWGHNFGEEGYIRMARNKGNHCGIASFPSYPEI
Sequence of Procathepsin L (P07711 whole entry): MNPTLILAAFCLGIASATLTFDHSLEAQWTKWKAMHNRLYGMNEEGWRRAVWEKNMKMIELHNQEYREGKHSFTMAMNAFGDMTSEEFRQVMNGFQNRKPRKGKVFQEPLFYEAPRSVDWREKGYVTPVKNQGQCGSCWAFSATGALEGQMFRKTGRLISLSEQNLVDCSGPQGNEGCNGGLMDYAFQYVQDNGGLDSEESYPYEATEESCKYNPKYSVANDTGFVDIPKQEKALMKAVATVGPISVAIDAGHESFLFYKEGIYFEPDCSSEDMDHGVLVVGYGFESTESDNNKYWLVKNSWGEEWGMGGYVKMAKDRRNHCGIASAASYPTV

| IC50 [1] [nM] | IC50 [2] [nM] | IC50 [3] [nM] | metabolised at 4 h, 1000 ng/mL [4] [%] | IC50 [5] [nM] | IC50 [6] [nM] | IC50 [7] [nM] | remaining at 4 h, 1000 ng/mL [8] [%] | half-life [9] [h] | AUC/dose [10] [ng·h/mL] | bioavailability [11] [%] | AUC/dose [12] [ng·h/mL] | clearance [13] [mL/min/kg] | Stability [15] | concentration at 4 h [16] [ng/mL] | Vd [17] [L/kg] | half-life [18] [h] | SMILES | Activity [14] |
| --- | --- | --- | --- | --- | --- | --- | --- | --- | --- | --- | --- | --- | --- | --- | --- | --- | --- | --- |
| 6800 | 15 | 1 | > 90 | > 25000 | 35200 | 0.8 | – | – | – | – | – | – | – | – | – | – | N#CC1(NC(=O)[C@@H]2C[C@@H](S(=O)(=O)c3ccccc3Cl)CN2C(=O)c2ccccc2)CC1 | – |
| > 25000 | 58 | 6 | – | > 25000 | > 25000 | 2 | 51 | 1.1 | 10400 | 69 | 7200 | 1.6 | Stable | 2050 | 0.13 | 0.9 | N#CC1(NC(=O)[C@@H]2C[C@@H](S(=O)(=O)c3ccccc3C(F)(F)F)CN2)CC1 | inactive |
